Measured values from the EternaBench riboswitch data.

Test system: MS2 coat protein
Test: apparent Kd, MS2 coat protein; higher = weaker binding; RNA-MaP array; FMN 200 µM where present
Outline: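 Stalled E. coli RNA polymerase transcribed the designs on Illumina sequencing-chip clusters. SNAP-549-labelled MS2 coat protein was titrated from 0.7 or 1.5 nM, doubling to 3 µM, without and then with constant ligand, in 100 mM Tris-HCl pH 7.5, 80 mM KCl, 4 mM MgCl2, BSA, DTT, yeast tRNA and Tween-20. Per-cluster binding curves were fitted to green signal normalised to red-channel RNA signal and control-cluster median Fmax. The apparent Kd is the median of the filtered fits.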

[1] = designed as: OFF switch for flavin mononucleotide, no ligand
[2] = ligand present: flavin mononucleotide, designed as: OFF switch for flavin mononucleotide
[3] = designed as: ON switch for flavin mononucleotide, no ligand
[4] = ligand present: flavin mononucleotide, designed as: ON switch for flavin mononucleotide

| Sequence | apparent Kd [1] [nM] | apparent Kd [2] [nM] | apparent Kd [3] [nM] | apparent Kd [4] [nM] |
| --- | --- | --- | --- | --- |
| AUAUCUUUAUCAGGAUAUGGACAGGCCUGUCCGUAUUGAGACAGUAACAUGAGGAUCACCCAUGUCCAGAAGGGAUCGAUGUAU | 56.5 | 45.8 | – | – |
| AUCAGCUCGUCAGGAUAUACGUCACUGCGUAAGCAGUGUGGUAAGAUCACAUGAGGAUCACCCAUGUAGAAGGGACGAGCUGAU | 12.9 | 288 | – | – |
| GGUCGUCACAUUAACAUGAGGAUCACCCAUGUCUCUUGACAUGAGGAUAUGGAUCCUAAUUGGAUCCAGAAGGCAUGGACGACC | – | – | 1030 | 96.5 |
| UUUCUUGGGCAAGGAUAUCCUGUGCGGUUCCGGCUCGUGUCUGUCACAUGAGGAUCACCCAUGUGGGAGAAGGUGCCUGCAGUC | 6.22 | 7.07 | – | – |
| GCAAAGCCUGACAUGAGGAUCACCCAUGUUAGAUUGUUAUGUCAGGAUAUUGUCUAGACCCUAGACAAGAAGGGAUGCUUUGCU | – | – | 371 | 26.9 |
| GGAUAGGACAGAGGAUAUACGUGCUAGAGAUACUAGCUACAAAUCCUUACAUGAGGAUCACCCAUGUAGAAGGCUGUCCUAUCG | 19.3 | 38.3 | – | – |
| AAGAAGUCAGGAUAUCCUGCUCGUCACUUGCGUGAUGAGUAGGAGAAGGGACAUGAGGAUCACCCAUGUAAAGA | 54.3 | 51.5 | – | – |
| ACCAAGCGAGGAUAUACUUAGAUUUUUUCGUUUAGUCUCGAACAUGAGGAUCACCCAUGUAGAAGGUGCUUCAC | 47.8 | 46.5 | – | – |
| GUGCCUUGGGAGAAGGUUACAUGCAAAGCAUUUAAAGGAUAUUCAUACCGGAAACGGACAUGAGGAUCACCCAUGUGGCACAAA | – | – | 870 | 145 |
| AAAAAACAUGAGGAUCACCCAUGUAAGGAUAUGACUUAAAUAAAGAAAGAAGAAAUAGUCAGAAGGUACAAAUA | 45.3 | 51.1 | – | – |
| UCCCUGUGAGGAUAUCUCUUUGAGUGCGGCGAAUUCAGGUGGGAGAAGGCACAUGAGGAUCACCCAUGUAUUGC | 40.2 | 73 | – | – |
| CGCUACAGCCAGAAGGACAUGAGGAUCACCCAUGUAGGAUAUGGGAGACGAGGUCCAGUGUAGAGAAACUACGCUACUGUAGCG | – | – | 292 | 151 |
| CGAUCGUGUAGAGGAUAUGUUAUACAUGAGGAUCACCCAUGUGAGGUGGAAAUAUUUAAUUACAUACAGAAGGCUACACGAUCG | 269 | 227 | – | – |
| CCUGCACAUGAGGAUCACCCAUGUUAGGAUAUAUUUGACCGUGGAAUUACCAUUGGAAGUAGAAGGAACAUGUA | 16.1 | 18 | – | – |
| AAAUCUGCUGAGGAUAUGAUGACUGAGAGGUCAUCAGAAGGCGGUACAUGAGGAUCACCCAUGUCUAUGGGCAA | 310 | 659 | – | – |
| AGCUGGUGACAGCAUCCAUCAAAACAUGAGGAUCACCCAUGUAGAAGGCUGUACGGUUACCGUACAGAGGAUAUACAAUGAUGG | 7.61 | 9.36 | – | – |
| UUUUUUUAAUAGAAGGAGGACUUCAUGAGGAUCACCCAUGUGUUAGUACUUAGGAUAUGUAAUAACAUGAGGAUCACCCAUGUC | – | – | 51.9 | 48.7 |
| GGAUAGGACAGAGGAUAUACGUGCUAGAGAUACUAGCAAAAUUUGCUCACAUGAGGAUCACCCAUGUAGAAGGCUGUCCUAUCG | 5.31 | 19.7 | – | – |
| GUCAGCUCGUGAGGAUAUACAACACUGCUUCGGCAGUGUUUUAAGAUCACAUGAGGAUCACCCAUGUAGAAGGCACGAGCUGAU | 6.29 | 44 | – | – |
| UGCUGACGAGGAUAUACAUGAGGAUCACCCAUGUUGGUCAAGCGACGAUAGUCGCAAUGUAGAAGGCGUCAGCU | 483 | 208 | – | – |
| GCCAUCGCAUGAGGAUAUCGUCAGGUUUCCUGACGAGAAGGCAUGUCAUAAGACAUGAGGAUCACCCAUGUAGUUAAGAUGGCA | – | – | 658 | 57 |
| CGAUUGACGUAGAAGGGACUUAAGGGACAAAGCAUGCGAACGGACGGACAUGAGGAUCACCCAUGUCAGGAUAUACGUUCAUUU | 5.27 | 6 | – | – |
| AAACCACAUGAGGAUCACCCAUGUGAGGAUAUGAUACUAUGUACUUCGGUACAUAGUAUCAGAAGGCAUGUGGA | 180 | 130 | – | – |
| CUGAGGUCAGGAUAUGCAUGGCGGGACUUGCGUCGUGGCGUGCAGAAGGGACAUGAGGAUCACCCAUGUGGAGC | 86.7 | 249 | – | – |
| AAGGCGAGAGGAUAUACAUGAGGAUCACCCAUGUGUCGGCCCUCCGCAUAUGCCUUGUGUAGAAGGCUCCCGAA | 16.5 | 22.9 | – | – |
| AAUAACAGAGGAUAUACUGUUUUAUGUGUUUGUUGUUUUGAACAUGAGGAUCACCCAUGUAGAAGGCUGAAUGA | 28.1 | 25.9 | – | – |
| AUCAGCUCAUCAGGAUAUACGUCACUGCGUCAGCAGUGUGGUAAGAUCACAUGAGGAUCACCCAUGUAGAAGGGACGAGCUGAU | 13.7 | 243 | – | – |
| CUCAUGUGAGGAUAUCAGUAGUGAUACGAUAGUAUUACUGCUGAGAAGGUACAUGAGGAUCACCCAUGUUCCUC | 26.9 | 37.8 | – | – |

| Sequence | apparent Kd [1] [nM] | apparent Kd [2] [nM] | apparent Kd [3] [nM] | apparent Kd [4] [nM] |
| --- | --- | --- | --- | --- |
| AGUGUUGGAGGAUAUACAUGAGGAUCACCCAUGUACAUCACACAGUAUAUCAAACCAUGUAGAAGGCCAAUACA | 18.2 | 36.4 | – | – |
| UCGCUGCGAGGAUAUACAUGAGGAUCACCCAUGUACGGGUCCGGGUCUAAGUUGAUAAGUAGAAGGCGCAGUGA | 125 | 112 | – | – |
| GUACAGAGGGAGAAGGGCUAGGAGGUCCAGCUUAUGUGUGUUGCAACAUGAGGAUCACCCAUGUAGCAGGAUAUCCCUCGUACA | 40.2 | 257 | – | – |
| GGGUGACAUGAGGAUCACCCAUGUCAGGAUAUGAUACUAUGUACUUCGGUACAUAGUAUCAGAAGGGACAUAAA | 104 | 27.1 | – | – |
| UUAAUUAUACAAGGAUAUCUAUUGUAGUUUCGACUUACAUGAGGAUCACCCAUGUUAAUAUGUUUAGAGAAGGUGUAUUUUCUG | – | – | 51 | 49.5 |
| GUAGCAAUCGGAGGAUAUUCAUACCGGAAACGGACAUGAGGAUCACCCAUGUGGCGAAAGCCUUGGGAGAAGGCCGAUUGCUAC | – | – | 614 | 21.2 |
| UCGGCGCGAGGAUAUACGUUUGCUUUUUAGGAUCGUUGCGUACAUGAGGAUCACCCAUGUAGAAGGCGCGCCGC | 14.6 | 19.5 | – | – |
| AUAUGAUAGAUAGGAUAUACUAUGGUUGAAUAUGUAGAAGGAUCAAUAGGGAAAUGUACAUGAGGAUCACCCAUGUUAUGGAUU | – | – | 32.9 | 31.3 |
| CCAUAAAAGAUCCAAAAUUACAACAUGAGGAUCACCCAUGUGCAGGAUAUCGUGCCAGUGAAGUACGAGAAGGGCAGACACUGC | 450 | 487 | – | – |
| GCCGGAGCAGGAUAUUCAAUAUCACACAUGAGGAUCACCCAUGUCCAGCGAAAGCUGGAGGGAGAAGGGCUCUGGC | 70.8 | 20.3 | – | – |
| CGUAGGAUCCAGAAGGCAUGAACAUGAGGAUCACCCAUGUUAAAAUACAUGAGGAUAUGGAUCCUACGAAAAGUGCGAAAGCAC | – | – | 5.75 | 4.99 |
| UUCAUGUGAGGAUAUGCGGCGCCAGGCGAGCCUGGCACUGAGCAGAAGGCACAUGAGGAUCACCCAUGUGCUCC | 33.5 | 73.5 | – | – |
| UAAAAGCAAGGAUAUACAUGAGGAUCACCCAUGUGAGGCUAAGUCUGCCAUGGCUCAGGUAGAAGGUGCGUCGA | 51.3 | 241 | – | – |
| UGUGCGUAUGUGAGGAUAUGCUGGUCCUUGGCUCGGCAGAAGGCACAUGAGGAUCACCCAUGUGGUGUCGUACA | 227 | 37.5 | – | – |
| GGGUACAUCGGAGGAUAUCAUGUAAAUACAUGAGGAUCACCCAUGUCGAUGUAGACAUCGGAGAUUGAGAAGGCCGAUGUACCG | – | – | 1400 | 52 |
| CAGGUAUAAGGAUAUACAUAGAUACAGACACAUGUUCAAGUACAUGAGGAUCACCCAUGUAGAAGGUAUAUAUG | 28.8 | 25.6 | – | – |
| UGAUUUUCUUCUAACUAUCACCACAUGAGGAUCACCCAUGUCAAGGAUAUAGAGCGCGCUGGGUUCUAGAAGGUGGCGUGCCAA | 7.52 | 6.47 | – | – |
| CCUCUACAUGAGGAUCACCCAUGUGAGGAUAUCUCGGAACAACCACUUAAGGCACUCCAGAGAAGGCACGUGUA | 14.9 | 20.9 | – | – |
| CGUAGCAAAGUGAGGAUAUCUAGAGCGAUAGCUCUAGAGAAGGCACAUGAGGAUCACCCAUGUGAUCAGCUACG | 276 | 899 | – | – |
| GACUCGCGCACAGGAUAUCCACAGAGCGGACGUGGAGAAGGGUGACAUGAGGAUCACCCAUGUACGUGAGUCUAGAUCACUUCC | – | – | 52.4 | 31 |
| GUAUAUCACUAAGGAUAUCUGUAAUUUGUUGAAACAUGAGGAUCACCCAUGUUCAUGAAUUUAUAGGAGAAGGUAGAGAUAUAC | – | – | 4.24 | 4.15 |
| AUGACAUGCAGAGCGCAACGGCGUACAUGAGGAUCACCCAUGUAGGAUAUACUACACAAAGUGUAGUAGAAGGACAUGCGACUG | 18.6 | 21.3 | – | – |
| CCGAUAAGGAGAGGAUAUGGACAUGAGGAUCACCCAUGUACAUGGGAAUAUAUACUGAAUUUUUACUAGAAGGCUUACAUAAAU | 15.6 | 12.6 | – | – |
| UAGUCGGUAGAUAAUAAUGAAUACAUGAGGAUCACCCAUGUAUAGGAUAUCGUCAGGAAUACUGACGAGAAGGAUACAUCCGAC | 16.1 | 18.4 | – | – |
| AGAUGACAAAGUCAUCUCUGACGGACAUGAGGAUCACCCAUGUAGGAUAUGCUACUCAAAGAGUAGCAGAAGGACAUGUGUCUU | 33.5 | 173 | – | – |
| GGUUAUUGCAAGGAUAUGCUUUUUUUUUAUAUUGCAGAAGGUGCAACAUGAGGAUCACCCAUGUUGGAGGGUUU | 24.5 | 42.9 | – | – |
| GGAUAGGACAGAGGAUAUAAGUGCUAGAGAUACUAGCAAAAUUUCCUCACAUGAGGAUCACCCAUGUAGAAGGCUGUCCUAUCG | 5.71 | 11.3 | – | – |
